Activity calls are given as the source filed them. No cut-off for these calls is given here.
Legend:
[1] = Cmax in Sprague-Dawley rat at 10 mg/kg, po after 0.25 to 24 hrs by LC-MS/MS method; format: ADME, organism-based; set-up: dose 10 mg/kg, route oral; conditions: in vivo
Procedure, shortened: (§1)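 Male Sprague Dawley rats, 7-8 weeks old, n=4 per group. IV dose 5 mg/kg free base in 10% ethanol/90% PEG400; oral dose 10 mg/kg as corn oil suspension after 16 h fast. Blood taken 0.08-24 h (IV) or 0.25-24 h (PO). Plasma diluted in acetonitrile with internal standard, analysed by LC-MS/MS, parameters by non-compartmental analysis.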

[2] = Tmax in Sprague-Dawley rat at 10 mg/kg, po after 0.25 to 24 hrs by LC-MS/MS method; format: ADME, organism-based; conditions: in vivo
Procedure, shortened: (§2)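 Male Sprague Dawley rats, 7–8 weeks old, n=4, fasted 16 h. Free base given at 10 mg/kg po as a corn oil suspension (5 mL/kg); a 5 mg/kg iv arm used 10% ethanol/90% PEG400. Plasma sampled 0.25–24 h, acetonitrile-precipitated with internal standard, and measured by LC-MS/MS. Parameters derived by non-compartmental analysis.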

[3] = Half life in Sprague-Dawley rat at 10 mg/kg, po after 0.25 to 24 hrs by LC-MS/MS method; format: ADME, organism-based; conditions: in vivo; procedure, shortened: as §1
[4] = system: Rattus norvegicus; experiment: AUC (0 to infinity) in Sprague-Dawley rat at 10 mg/kg, po after 0.25 to 24 hrs by LC-MS/MS method; format: ADME, organism-based; set-up: dose 10 mg/kg, route oral, time infinity; conditions: in vivo; procedure, shortened: as §1
[5] = system: Rattus norvegicus; experiment: AUC (0 to t) in Sprague-Dawley rat at 10 mg/kg, po after 0.25 to 24 hrs by LC-MS/MS method; format: ADME, organism-based; set-up: time lower 0.25 hr, dose 10 mg/kg, time upper 24 hr, route oral; conditions: in vivo; procedure, shortened: as §1
[6] = MRT in Sprague-Dawley rat at 10 mg/kg, po after 0.25 to 24 hrs by LC-MS/MS method; format: ADME, organism-based; conditions: in vivo; procedure, shortened: as §1
[7] = Oral bioavailability in Sprague-Dawley rat at 10 mg/kg after 0.25 to 24 hrs by LC-MS/MS method; format: ADME, organism-based; conditions: in vivo; procedure, shortened: as §2
[8] = Half life in Sprague-Dawley rat at 5 mg/kg, iv after 0.08 to 24 hrs by LC-MS/MS method; format: ADME, organism-based; conditions: in vivo; procedure, shortened: as §1
[9] = system: Rattus norvegicus; experiment: AUC (0 to infinity) in Sprague-Dawley rat at 5 mg/kg, iv after 0.08 to 24 hrs by LC-MS/MS method; format: ADME, organism-based; set-up: dose 5 mg/kg, time infinity, route intravenous; conditions: in vivo; procedure, shortened: as §1
[10] = system: Rattus norvegicus; experiment: AUC (0 to t) in Sprague-Dawley rat at 5 mg/kg, iv after 0.08 to 24 hrs by LC-MS/MS method; format: ADME, organism-based; set-up: time upper 24 hr, time lower 0.08 hr, dose 5 mg/kg, route intravenous; conditions: in vivo; procedure, shortened: as §1
[11] = MRT in Sprague-Dawley rat at 5 mg/kg, iv after 0.08 to 24 hrs by LC-MS/MS method; format: ADME, organism-based; conditions: in vivo; procedure, shortened: as §1
[12] = system: Mus musculus; experiment: Antiarthritic activity in collagen-induced DBA1/J mouse arthritis model assessed as decrease in clinical arthritis score at 100 mg/kg, po qd measured twice weekly for 18 days; format: functional, organism-based
Procedure, shortened: (§3)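 Male DBA1/J mice, 6 weeks old, immunized s.c. at the tail base with type II collagen (2 mg/mL) in complete Freund's adjuvant (1:1, 0.1 mL), then boosted at day 21 with collagen in incomplete Freund's adjuvant. Clinical scores taken twice weekly for 18 days; serum IL-6 and TNF-α measured after autopsy; right hind ankle assessed by histopathology and by micro-CT for bone surface/volume.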

[13] = system: Mus musculus; experiment: Antiarthritic activity in collagen-induced DBA1/J mouse arthritis model assessed as decrease in ratio of bone surface to bone volume of right hind ankle joint at 100 mg/kg, po qd measured on day 19 by micro-CT analysis; format: functional, organism-based; procedure, shortened: as §3
[14] = system: Mus musculus; experiment: Antiarthritic activity in collagen-induced DBA1/J mouse arthritis model assessed as decrease in right hind ankle joint thickness at 100 mg/kg, po qd measured on day 19 by hematoxylin-eosin staining-based assay; format: functional, organism-based; procedure, shortened: as §3
[15] = system: Mus musculus; experiment: Antiarthritic activity in collagen-induced DBA1/J mouse arthritis model assessed as decrease in articular surface cartilage thickness in right hind ankle joints at 100 mg/kg, po qd measured on day 19 by hematoxylin-eosin staining-based assay; format: functional, organism-based; procedure, shortened: as §3
[16] = system: Mus musculus; experiment: Antiarthritic activity in collagen-induced DBA1/J mouse arthritis model assessed as decrease in infiltration of inflammatory cells in right hind ankle joints at 100 mg/kg, po qd measured on day 19 by hematoxylin-eosin staining-based assay; format: functional, organism-based; procedure, shortened: as §3
[17] = system: Mus musculus; experiment: Antiarthritic activity in collagen-induced DBA1/J mouse arthritis model assessed as decrease in serum IL-6 levels at 100 mg/kg, po qd measured on day 19 by ELISA; format: functional, organism-based; procedure, shortened: as §3
[18] = system: Mus musculus; experiment: Antiarthritic activity in collagen-induced DBA1/J mouse arthritis model assessed as decrease in serum TNF-alpha levels at 100 mg/kg, po qd measured on day 19 by ELISA; format: functional, organism-based; procedure, shortened: as §3
[19] = system: Rattus norvegicus; experiment: Antiarthritic activity in adjuvant-induced SPF LEW/SsNSlc rat arthritis model assessed as paw thickness at 20 mg/kg, po qd measured on day 14; format: functional
Procedure, shortened: (§4)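 Lewis rats were 10 weeks old after 2 weeks acclimation. Immunized s.c. at the tail base with 0.1 mL complete Freund's adjuvant containing 10 mg/mL heat-killed mycobacterium. From day 12 post-immunization (day 1), n=10 per group, oral dosing once daily for 14 days, vehicle corn oil. Clinical score and hind paw measured twice weekly.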

[20] = system: Rattus norvegicus; experiment: Antiarthritic activity in adjuvant-induced SPF LEW/SsNSlc rat arthritis model assessed as decrease in clinical arthritis score at 20 mg/kg, po qd measured on day 14; format: functional, organism-based; procedure, shortened: as §4
[21] = system: Mus musculus; experiment: Antiarthritic activity in collagen-induced DBA1/J mouse arthritis model assessed as decrease in paw volume at 100 mg/kg, po qd measured on day 1 and 15 by plethysmometer

| Compound | Cmax [1] [ng/mL] | Tmax [2] [h] | half-life [3] [h] | AUC [4] [ng·h/mL] | AUCt [5] [ng·h/mL] | MRT [6] [h] | bioavailability [7] [%] | half-life [8] [h] | AUC [9] [ng·h/mL] | AUCt [10] [ng·h/mL] | MRT [11] [h] | also measured |
| --- | --- | --- | --- | --- | --- | --- | --- | --- | --- | --- | --- | --- |
| CN(c1ncnc2[nH]ccc12)[C@H]1CN(C(=O)CC#N)CC12CC2.Cl | 1300 | 0.4 | 1.1 | 2400 | 2400 | 1.6 | 65 | 0.6 | 1900 | 1800 | 0.7 |  |
| CN(c1ncnc2[nH]ccc12)[C@H]1CN(C(=O)CC#N)CC12CC2.O=C(O)CC(O)(CC(=O)O)C(=O)O | 1200 | 0.5 | 3.6 | 2400 | 2400 | 2.3 | 58 | 4.3 | 2000 | 2000 | 1.2 |  |
| O=C(Nc1nc2cccc(-c3ccc(CN4CCS(=O)(=O)CC4)cc3)n2n1)C1CC1 [FILGOTINIB] |  |  |  |  |  |  |  |  |  |  |  | Activity [12]: Active; Activity [13]: Active; Activity [14]: Active; Activity [15]: Active; Activity [16]: Active; Activity [17]: Active; Activity [18]: Active; Activity [19]: 10.32 mm; Activity [20]: Active; Activity [21]: Active |
